Data set [1] has as its target T1, Cholesteryl ester transfer protein (Homo sapiens, UniProt P11597).
T1 sequence (P11597 whole entry): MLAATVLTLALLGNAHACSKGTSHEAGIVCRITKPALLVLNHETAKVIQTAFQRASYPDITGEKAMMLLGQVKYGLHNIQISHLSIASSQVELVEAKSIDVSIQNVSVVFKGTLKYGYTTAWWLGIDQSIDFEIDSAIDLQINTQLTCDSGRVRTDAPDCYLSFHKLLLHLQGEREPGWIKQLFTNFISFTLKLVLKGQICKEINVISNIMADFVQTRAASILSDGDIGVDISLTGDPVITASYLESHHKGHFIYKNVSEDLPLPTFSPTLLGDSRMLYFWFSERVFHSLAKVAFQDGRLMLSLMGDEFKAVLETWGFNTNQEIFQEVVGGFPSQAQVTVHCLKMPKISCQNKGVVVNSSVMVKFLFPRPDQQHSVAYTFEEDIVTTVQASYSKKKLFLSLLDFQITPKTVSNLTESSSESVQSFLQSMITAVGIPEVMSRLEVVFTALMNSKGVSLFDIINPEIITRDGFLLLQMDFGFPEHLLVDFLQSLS
Nature of the data set: Concentration required for 50% inhibition of cholesteryl ester transfer protein in presence of buffer.

Data set [2] addresses T1, Cholesteryl ester transfer protein. The data set is described as follows: Inhibition of cholesteryl ester transfer protein in presence of human serum. The essentials:
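CETP-mediated transfer of [³H]CE from HDL donor particles, measured with human serum supplying LDL, VLDL and human CETP.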

In data set [3] the target is T2, Cholesteryl ester transfer protein (Homo sapiens) (UniProt P11597).
T2 sequence (whole entry): T1 sequence (P11597 whole entry)
To be noted: Cricetulus griseus; 33 mg/kg.

The test system of data set [4] is Mus musculus. The data set is described as follows: Inhibition of CETP-mediated transfer ex vivo after 30 min in hCEPT transgenic mice by a single dose at 30 mg/kg. Format: functional. The following applies: 0.5 h. The essentials: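 C57Bl/6 mice homozygous for the human CETP gene, fed high-fat chow for at least 2 weeks. Single 30 mg/kg iv bolus in 10% ethanol/90% PEG; controls got vehicle. 0.05 mL [³H]CE-HDL (human HDL) was given into the tail vein. After 30 min, EDTA blood was taken and plasma obtained at 4 °C. Gel filtration gave the [³H]CE proportion in VLDL, LDL and HDL, compared with controls.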

Data set [5] in a line: Bioavailability in mice was reported. To be noted: mouse, in vivo. Format: ADME, organism-based.
Data set [6] concerns the target T2, Cholesteryl ester transfer protein (Homo sapiens). To be noted: Cricetulus griseus; 30 mg/kg.
The subject of data set [7] is Mus musculus. The data set is described as follows: Oral dosing of qd for 5 days at 30 mg/kg had percent increase of HDLc in hCEPT transgenic mice. Format: functional. The method, boiled down: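 C57bl mice transgenic for human CETP (plasma hCETP 2–20 µg/mL), fed cholesterol- and fat-supplemented chow for at least 2 weeks. Dosed orally at 30 mg/kg once daily for 5 days. Serum then analysed by size exclusion chromatography on two Superose 6 columns for relative VLDLc, LDLc and HDLc.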

The source of these data is ChEMBL document CHEMBL1135762, “Chiral N,N-disubstituted trifluoro-3-amino-2-propanols are potent inhibitors of cholesteryl ester transfer protein” (J Med Chem, 2002).

For orientation: IC50 means the concentration that inhibits the measured activity by half. One may read the inhibition as the share of the control response that was lost under treatment. Higher therefore signals a strong effect. One may read the inhibition in vivo as the percentage by which the read-out fell short of the control. For orientation: bioavailability means the share of a dose that reaches the circulation, judged against a reference dose that is usually intravenous.

Structures are written as SMILES.

On to `COc1cccc(CN(CC(O)C(F)(F)F)c2cccc(Oc3ccccc3)c2)c1` (stereo not given), for which the IC50 was 15 µM in data set [1] and over 200 µM in data set [2].
Turning to `Cc1ccccc1N(Cc1cccc(C(F)(F)F)c1)CC(O)C(F)(F)F` (stereo not given), the IC50 in data set [1] was over 100 µM.
In data set [3], `O[C@H](CN(Cc1cccc(OC(F)(F)C(F)F)c1)c1cccc(Oc2ccccc2)c1)C(F)(F)F` had an inhibition of 30%.
For `CC(C)(O)c1cccc(CN(CC(O)C(F)(F)F)c2cccc(Oc3ccccc3)c2)c1` (stereo not given), the IC50 in data set [1] came to 7.8 µM.
Same read-out and setting: then `OC(CN(Cc1cccc(Oc2cccc(C(F)(F)F)c2)c1)c1cccc(F)c1)C(F)(F)F` (stereo not given), with over 100 µM.
Turning to `OC(COc1cccc(CN(CC(O)C(F)(F)F)c2cccc(Oc3ccccc3)c2)c1)C(F)(F)F` (stereo not given), the IC50 in data set [1] is 1.3 µM; in data set [2], 62 µM.
`OC(CN(Cc1cccc(OC(F)(F)C(F)F)c1)c1cccc(Oc2ccccc2)c1)C(F)(F)F` (stereo not given) yielded an inhibition in vivo at 30 mg/kg in data set [4] of 50%. In data set [5], this compound displayed a bioavailability of under 10%. The compound further gave an inhibition in data set [6] of 30%. The same compound registered an Increase in data set [7] of 20%.
As for `OC(CN(Cc1cccc(C(F)(F)F)c1)c1cccc(Cl)c1)C(F)(F)F` (stereo not given), the IC50 in data set [1] worked out at 12 µM.
Turning to `C=CC(O)CN(Cc1cccc(OC(F)(F)F)c1)c1cccc(Oc2ccccc2)c1` (stereo not given), in data set [1], the IC50 was over 50 µM.
Consider `CC(C)(C)Oc1cccc(CN(CC(O)C(F)(F)F)c2cccc(Oc3ccccc3)c2)c1` (stereo not given), for which the IC50 was 0.66 µM in data set [1] and 29 µM in data set [2].
Consider `OC(CN(Cc1cccc(C2CCCC2)c1)c1cccc(Oc2ccccc2)c1)C(F)(F)F` (stereo not given), for which the IC50 in data set [1] amounted to 0.3 µM.
Turning to `OC(CN(Cc1cccc(C(F)(F)F)c1)c1cccc(F)c1)C(F)(F)F` (stereo not given), in data set [1], the IC50 stood at 37 µM.
`Cc1ccc(N(Cc2cccc(C(F)(F)F)c2)CC(O)C(F)(F)F)cc1` (stereo not given): the IC50 in data set [1] is over 100 µM.
On to `Cc1ccc(CN(CC(O)C(F)(F)F)c2cccc(F)c2)cc1` (stereo not given), for which the IC50 in data set [1] came to 65 µM.
Same read-out and setting: the result for `OC(CN(Cc1cccc(OC(F)(F)C(F)F)c1)c1cccc(F)c1)C(F)(F)F` (stereo not given) reads 4.5 µM; that for `Cc1ccccc1CN(CC(O)C(F)(F)F)c1cccc(F)c1` (stereo not given), over 100 µM.
Same read-out and setting: then `COC(=O)c1cccc(CN(CC(O)C(F)(F)F)c2cccc(Oc3ccccc3)c2)c1` (stereo not given), with 16 µM; and `OC(Cc1ccccc1)CN(Cc1cccc(OC(F)(F)F)c1)c1cccc(Oc2ccccc2)c1` (stereo not given), with over 50 µM; and `OC(CN(Cc1cccc(OC(F)(F)F)c1)c1cccc(Oc2ccccc2)c1)c1ccccc1` (stereo not given), with over 50 µM.
